In ChEMBL document CHEMBL3817745, “Structure-Activity Relationship for the 4(3H)-Quinazolinone Antibacterials” (J Med Chem, 2016):
≈ marks a conversion by molar mass, not a printed value.

Legend:
Enterococcus faecium = test: Antibacterial activity against Enterococcus faecium NCTC 7171 incubated for 16 to 20 hrs by microdilution method; assay type: functional
Outline: (§1)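 CLSI broth microdilution. 2-fold serial dilutions were made in cation-adjusted Mueller–Hinton broth, with 5% lysed horse blood added for Streptococcus strains, in triplicate. Inoculum 5×10^5 CFU/mL. Plates incubated 36 °C for 16–20 h. MIC taken as the lowest concentration visibly inhibiting growth.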

Klebsiella aerogenes = test: Antibacterial activity against Enterobacter aerogenes ATCC 35029 incubated for 16 to 20 hrs by microdilution method; assay type: functional; outline: as §1
Acinetobacter baumannii = test: Antibacterial activity against Acinetobacter baumannii ATCC 17961 incubated for 16 to 20 hrs by microdilution method; assay type: functional; outline: as §1
[1] = Hemolytic activity against human RBC at 64 ug/ml relative to control; assay type: ADME, cell-based, Erythrocyte; conditions: erythrocyte
Outline: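 Hemolysis was measured at a fixed 64 μg/mL on a 10% red-cell suspension from heparinized human blood. Triton-X served as the positive control, and results are given as percent hemolysis.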

HepG2 = test: Cytotoxicity against human HepG2 cells incubated for 16 hrs by XTT assay; assay type: cell-based; conditions: HepG2, 16 h
Outline: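 HepG2 cells were tested with an XTT viability read-out, in triplicate. IC50 was obtained by nonlinear regression.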

Mus musculus [2] = test: AUC (0 to last) in ICR mouse peritonitis model infected with methicillin resistant Staphylococcus aureus ATCC 27660 at 5 mg/kg, iv administered as single dose measured up to 8 hrs by UPLC analysis; assay type: ADME, organism-based; parameters: dose 5 mg/kg, route intravenous, time 0 - last; conditions: in vivo
Outline: (§2)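 Fast PK: female ICR mice (n = 2 per time point) given single tail-vein iv injection at 5, 10 or 20 mg/kg in 25% DMSO/65% propylene glycol/10% water (2.5, 5 or 10 mg/mL); terminal cardiac blood at 5 min, 40 min, 2, 4, 8 h; plasma analysed by UPLC with internal standard calibration.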

Pseudomonas aeruginosa = test: Antibacterial activity against Pseudomonas aeruginosa […] incubated for 16 to 20 hrs by microdilution method; assay type: functional; outline: as §1
Klebsiella pneumoniae = test: Antibacterial activity against Klebsiella pneumoniae ATCC 700603 incubated for 16 to 20 hrs by microdilution method; assay type: functional; outline: as §1
Staphylococcus aureus [3] = test: Antibacterial activity against methicillin-susceptible Staphylococcus aureus ATCC 29213 incubated for 16 to 20 hrs by microdilution method; assay type: functional
Escherichia coli = test: Antibacterial activity against Escherichia coli ATCC 25922 incubated for 16 to 20 hrs by microdilution method; assay type: functional; outline: as §1
[4] = Ratio of IC50 for human HepG2 cells to MIC for methicillin-susceptible Staphylococcus aureus ATCC 29213
Outline: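 HepG2 XTT cytotoxicity in triplicate, IC50 by nonlinear regression, divided by broth-microdilution MIC for ATCC 29213.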

[5] = Ratio of hemolytic concentration for human RBC to MIC for methicillin-susceptible Staphylococcus aureus ATCC 29213
[6] = tested on: Staphylococcus epidermidis; test: Antibacterial activity against Staphylococcus epidermidis ATCC 35547 incubated for 16 to 20 hrs by microdilution method; assay type: functional; outline: as §1
Staphylococcus aureus [7] = test: Antibacterial activity against mecA-positive multidrug resistant Staphylococcus aureus NRS120 incubated for 16 to 20 hrs by microdilution method; assay type: functional
Streptococcus oralis = test: Antibacterial activity against Streptococcus oralis ATCC 9811 incubated for 16 to 20 hrs by microdilution method; assay type: functional; outline: as §1
Staphylococcus aureus [8] = test: Antibacterial activity against mecA-positive multidrug resistant Staphylococcus aureus COL NRS100 incubated for 16 to 20 hrs by microdilution method; assay type: functional
Mus musculus [9] = test: AUC (0 to last) in ICR mouse peritonitis model infected with methicillin resistant Staphylococcus aureus ATCC 27660 at 20 mg/kg, iv administered as single dose measured up to 8 hrs by UPLC analysis; assay type: ADME, organism-based; parameters: dose 20 mg/kg, time 0 - last, route intravenous; conditions: in vivo; outline: as §2
Enterococcus faecalis [10] = test: Antibacterial activity against methicillin-susceptible Enterococcus faecalis ATCC 29212 incubated for 16 to 20 hrs by microdilution method; assay type: functional; outline: as §1
Staphylococcus aureus [11] = test: Antibacterial activity against vancomycin/methicillin-resistant Staphylococcus aureus VRS2 clinical isolate incubated for 16 to 20 hrs by microdilution method; assay type: functional
[12] = tested on: Staphylococcus haemolyticus; test: Antibacterial activity against Staphylococcus haemolyticus ATCC 29970 incubated for 16 to 20 hrs by microdilution method; assay type: functional
Streptococcus pyogenes = test: Antibacterial activity against Streptococcus pyogenes ATCC 49399 incubated for 16 to 20 hrs by microdilution method; assay type: functional; outline: as §1
Bacillus licheniformis = test: Antibacterial activity against Bacillus licheniformis ATCC 12759 incubated for 16 to 20 hrs by microdilution method; assay type: functional; outline: as §1
Staphylococcus aureus [13] = test: Antibacterial activity against vancomycin/methicillin-resistant Staphylococcus aureus VRS1 clinical isolate incubated for 16 to 20 hrs by microdilution method; assay type: functional
Bacillus cereus = test: Antibacterial activity against Bacillus cereus ATCC 13061 incubated for 16 to 20 hrs by microdilution method; assay type: functional; outline: as §1
Enterococcus faecalis [14] = test: Antibacterial activity against vancomycin-resistant Enterococcus faecalis 99 clinical isolate incubated for 16 to 20 hrs by microdilution method; assay type: functional
Staphylococcus aureus [15] = test: Antibacterial activity against mecA-positive methicillin/oxacillin/tetracycline-resistant Staphylococcus aureus ATCC 27660 incubated for 16 to 20 hrs by microdilution method; assay type: functional

SMILES: O=c1c2ccccc2nc(/C=C/c2ccc(F)cc2)n1-c1cccc(O)c1
- MIC (Enterococcus faecium): ≥ 8 µg/mL
- MIC (Klebsiella aerogenes): ≥ 16 µg/mL
- MIC (Acinetobacter baumannii): ≥ 16 µg/mL
- Activity [1]: < 1%
- IC50 (HepG2): 16.4 µg/mL (≈ 45.8 µM)
- AUClast (Mus musculus [2]): 466 µg·min/mL
- MIC (Pseudomonas aeruginosa): ≥ 16 µg/mL
- MIC (Klebsiella pneumoniae): ≥ 16 µg/mL
- MIC (Staphylococcus aureus [3]): 0.25 µg/mL (≈ 0.698 µM)
- MIC (Escherichia coli): ≥ 16 µg/mL
- Ratio [4]: >30
- Ratio [5]: > 120

SMILES: O=C(O)c1cccc(-n2c(/C=C/c3ccc(F)cc3)nc3ccccc3c2=O)c1
- MIC (Enterococcus faecium): > 128 µg/mL
- MIC [6]: 0.125 µg/mL (≈ 0.324 µM)
- MIC (Staphylococcus aureus [7]): 8 µg/mL (≈ 20.7 µM)
- MIC (Streptococcus oralis): 128 µg/mL (≈ 331 µM)
- MIC (Staphylococcus aureus [8]): 8 µg/mL (≈ 20.7 µM)
- AUClast (Mus musculus [9]): 2560 µg·min/mL
- MIC (Enterococcus faecalis [10]): > 128 µg/mL
- MIC (Klebsiella aerogenes): ≥ 16 µg/mL
- MIC (Staphylococcus aureus [11]): 1 µg/mL (≈ 2.59 µM)
- MIC [12]: 0.25 µg/mL (≈ 0.647 µM)
- MIC (Streptococcus pyogenes): 128 µg/mL (≈ 331 µM)
- MIC (Acinetobacter baumannii): ≥ 16 µg/mL
- MIC (Bacillus licheniformis): > 128 µg/mL
- Activity [1]: < 1%
- IC50 (HepG2): 95.5 µg/mL (≈ 247 µM)
- MIC (Pseudomonas aeruginosa): ≥ 16 µg/mL
- MIC (Klebsiella pneumoniae): ≥ 16 µg/mL
- MIC (Staphylococcus aureus [3]): 1 µg/mL (≈ 2.59 µM)
- MIC (Escherichia coli): ≥ 16 µg/mL
- MIC (Staphylococcus aureus [13]): 8 µg/mL (≈ 20.7 µM)
- MIC (Bacillus cereus): > 128 µg/mL
- MIC (Enterococcus faecalis [14]): > 128 µg/mL
- MIC (Staphylococcus aureus [15]): 2 µg/mL (≈ 5.18 µM)
